# Hits are enriched below; roughly 4.5% of the tested compounds scored in any of these assays.
# CHOP UPR activ = apoptotic UPR (CHOP) activation. activation, % at 10 µM. 330,000 tested, 0.34% active. CHO-CHOP luciferase reporter, luminescence; percent of tunicamycin response over DMSO baseline;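 active = at 10 µM dose, activation of 40% or more, normalized to positive control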
#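 System: CHO-CHOP luciferase reporter cell line; amount: 500 cells/well; buffer or medium: F12 medium containing 10% fetal bovine serum; incubation: 6 h compound exposure at 37 °C after overnight seeding; measured by: luciferase luminescence after 10 min with Steady-Glo reagent; evaluation: % reporter activation, DMSO baseline versus tunicamycin full activation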
# M18AAP inhibitor = PfM18AAP enzyme inhibition; recombinant PfM18AAP, H-Glu-NHMec fluorogenic cleavage; inhibition, % at 7.35 µM; 290,000 tested, 1.2% active;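 active = inhibition above the campaign mean inhibition over all tested compounds plus 3 SD, cut at about 28% in these data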
# p97 inhibitor = human p97 ATPase inhibition. recombinant p97 ATPase, Kinase-Glo ATP luminescence, 3 h. P55072. 220,000 tested, 0.42% active. AID 1481. inhibition, % at 8 µM; in the data active = inhibition above about 15%
# Target sequence (P55072 whole entry, looked up): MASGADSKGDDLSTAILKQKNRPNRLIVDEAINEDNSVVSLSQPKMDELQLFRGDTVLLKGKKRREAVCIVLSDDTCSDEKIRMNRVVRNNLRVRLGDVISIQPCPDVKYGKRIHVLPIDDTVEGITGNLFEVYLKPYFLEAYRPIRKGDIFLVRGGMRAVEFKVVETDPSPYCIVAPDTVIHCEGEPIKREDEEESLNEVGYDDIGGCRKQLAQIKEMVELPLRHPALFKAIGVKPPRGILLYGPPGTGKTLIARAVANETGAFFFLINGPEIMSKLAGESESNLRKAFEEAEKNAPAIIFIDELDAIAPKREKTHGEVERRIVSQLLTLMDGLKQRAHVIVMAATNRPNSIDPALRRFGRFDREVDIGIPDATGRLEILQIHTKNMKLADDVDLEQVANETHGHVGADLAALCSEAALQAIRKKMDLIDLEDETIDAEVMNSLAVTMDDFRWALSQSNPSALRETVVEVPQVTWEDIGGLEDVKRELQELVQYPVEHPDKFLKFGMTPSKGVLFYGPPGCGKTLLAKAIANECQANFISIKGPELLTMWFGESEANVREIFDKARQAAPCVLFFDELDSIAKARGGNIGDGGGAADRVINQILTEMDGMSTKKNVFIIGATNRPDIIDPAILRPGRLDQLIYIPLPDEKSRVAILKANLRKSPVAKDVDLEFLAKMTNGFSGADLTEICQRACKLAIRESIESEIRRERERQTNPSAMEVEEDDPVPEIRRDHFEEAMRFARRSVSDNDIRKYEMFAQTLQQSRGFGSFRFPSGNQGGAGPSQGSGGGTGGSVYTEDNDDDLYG
# XBP1 UPR activ = activators of adaptive arm of unfolded protein response (XBP1); CHO-XBP1 luciferase reporter, IRE1-XBP1 UPR activation, luminescence; percent of tunicamycin response, DMSO as zero; activation, % at 20 µM; 330,000 tested, 0.33% active;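 active = versus positive control, 20 µM dose yields 30% or more activation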
#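 Test system: CHO-XBP1 luciferase reporter cells | Buffer or medium: Serum-containing F12 medium, 10% FBS | Schedule: 6 h compound exposure at 37 °C, 5% CO2 | Detection: Steady-Glo luciferase glow luminescence, 10 min after reagent addition | Read-out basis: Activation, % of tunicamycin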
# CHOP inhibitor = CHOP inhibition in unfolded protein response | CHO-K1 CHOP-promoter luciferase, tunicamycin-induced, 15-18 h | 220,000 tested, 3.8% active | inhibition, % at 10 µM;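 active = compounds that reduced the stress-induced luciferase reporter signal by more than about 70% of percent inhibition, limit read from the data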
# NS3 helicase inh = inhibitors of Hepatitis C virus NS3 helicase | 290,000 tested, 0.56% active | AID 1800 | NS3 helicase DNA unwinding, Cy5 molecular beacon fluorescence | inhibition, % at 10.9 µM;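 active = inhibition above the mean of all tested compounds plus 3 SD, set per campaign, cut at about 35% in these data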
#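 test system = hepatitis C virus NS3 helicase domain fragment enzyme | reagent = annealed dual-labelled DNA beacon duplex, ATP-started | times = 1 h at 25 °C | detection = Cy5 fluorescence, 0 and 60 min reads | read-out basis = percent inhibition from t60/t0 fluorescence ratio | control set = DMSO and thioflavine S | replication = one well per compound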
# Hits are given with their value; – = inactive; · = no result given.
SMILES,CHOP UPR activ,M18AAP inhibitor,p97 inhibitor,XBP1 UPR activ,CHOP inhibitor,NS3 helicase inh
O=C(COc1cccc(Oc2ccccc2)c1)Nc1ccc(SC(F)F)cc1,–,–,–,–,–,–
COc1ccc(Cl)cc1NC(=O)C1CC(=O)N(C2CCCCC2)C1 (stereo unspecified),–,–,·,–,·,–
COC(=O)Nc1sc2c(c1C(N)=O)CCC(C)C2 (stereo unspecified),–,49,–,–,–,–
O=C(C[C@@H]1C/C=C\C[C@H](Cc2ccc(F)cc2)C(=O)OC[C@@H](c2ccccc2)NC1=O)NCCO,–,·,·,–,·,·
Cc1sc(NC(=O)c2cc(-c3ccccc3)nc3ccccc23)c(C(N)=O)c1C,–,–,–,–,–,–
COC(=O)CNc1nc(Cl)nc(Nc2ccc(Cl)cc2)n1,–,–,–,–,74,–
Cc1ccc(NC2=C/C(=N/S(=O)(=O)c3cccs3)c3ccccc3C2=O)cc1,–,–,–,–,98,–
C=C1CC[C@H](O)C/C1=C/C=C1\CCC[C@]2(C)[C@@H]([C@H](C)/C=C/[C@H](C)C(C)C)CC[C@@H]12,–,·,·,–,·,·
Cc1cc(=O)[nH]c(N/N=C/c2cc(C)n(CC(F)(F)F)c2C)n1,–,–,–,–,–,–
CCCc1[nH]nc2c1C(/C(C)=C/c1ccccc1)C(C#N)=C(N)O2 (stereo unspecified),–,–,–,–,71,–
CCc1ccc(S(=O)(=O)NCc2csc(-c3ccccc3)n2)s1,–,–,–,–,72.9,–
CC1Cc2ccccc2N1CC(=O)NC(c1ccccc1)c1ccccc1 (stereo unspecified),–,–,–,–,87,–
COc1cc(-c2nnc(COc3ccc(Cl)cc3C)o2)cc(OC)c1OC,–,–,–,–,72,–
O=C(O)CN1C(=O)/C(=C/c2ccsc2)SC1=S,–,29.2,–,–,–,–
CCCCCCCCC(=O)N/N=C/c1cccc(Br)c1,–,–,–,–,86.5,–
COc1ccc(CNC(=O)c2ccc(N3CCOCC3)c([N+](=O)[O-])c2)cc1,–,–,–,–,–,–
Cc1cccc(N=C2NC(=O)/C(=C3/C(=O)N(C)c4ccccc43)S2)c1C,–,–,–,–,88.0,–
CC(=O)NCCNC(=O)c1cccc(NS(=O)(=O)c2ccc3c(c2)OCCO3)c1,–,·,·,–,·,·
O=C(C[n+]1cc(-c2ccc(Cl)cc2)n2c1CCC2)Nc1nc(-c2ccc(F)cc2)cs1,–,–,–,–,–,–
O=C(c1cc(C2CC2)nc2ccccc12)N1N=C(C(F)F)CC1(O)C(F)F (stereo unspecified),–,–,–,–,–,–
CCOc1cccc2cc(-c3cn4cc(C)ccc4n3)c(=O)oc12,–,–,–,–,83,–
C/C(=N\NC(=O)COc1ccc(C(C)(C)C)cc1)c1ccc(OC(F)F)cc1,–,–,–,–,93.7,–
CC(C)(C)c1nnc(NC(=O)c2cc(-c3ccccc3)nc3ccccc23)s1,–,–,–,–,74,–
COc1ccc(C2CC(O)(c3ccccc3)Oc3c(C)ccc(C)c32)cc1 (stereo unspecified),–,·,·,–,98,·
COc1ccc(-n2cc(-c3ccccc3)c3c(N4CC(C)OC(C)C4)ncnc32)cc1 (stereo unspecified),–,–,–,–,73,–
SMILES,CHOP UPR activ,M18AAP inhibitor,p97 inhibitor,XBP1 UPR activ,CHOP inhibitor,NS3 helicase inh
COc1ccc(-c2nc(N)nc(C)c2Oc2ccccc2Br)c(O)c1,–,–,–,–,95.4,–
COc1ccc(N=Nc2cnc(C)nc2-c2ccccc2)cc1,–,–,–,–,72.7,–
COc1ccc(N2CCN(C(CNC(=O)C(=O)NCC(OC)OC)c3ccco3)CC2)cc1 (stereo unspecified),–,–,·,–,·,–
CC1CN(S(=O)(=O)c2cccc(C(=O)Nc3ccccc3N3CCCC3)c2)CC(C)O1 (stereo unspecified),–,·,·,–,·,·
CC(N)C1CCC(C(=O)Nc2ccncc2)CC1 (stereo unspecified),·,·,·,·,–,·
Cc1ccc2c(c1)c1c(c(=O)n(-c3ccccc3C)c(=O)n1CC(=O)NCC1CCCO1)n2C (stereo unspecified),–,–,·,–,·,–
CCC1C/C(=C\c2cccnc2)C(=O)/C(=C/c2cccnc2)C1 (stereo unspecified),·,–,–,·,106,–
Cc1ccc(Nc2nc(-c3ccc(S(=O)(=O)N4CCOCC4)cc3)cs2)cc1Cl,–,–,–,–,88,–
CC(C)(C)NS(=O)(=O)c1ccc(NC(=O)C(Sc2ccccc2)c2ccccc2)cc1 (stereo unspecified),–,–,–,–,75,–
COc1ccc(OC)c(NC(=O)Nc2ccc(Cl)cc2)c1,–,–,–,–,–,–
O=C(Cn1nc(-c2ccc3c(c2)OCCO3)ccc1=O)Nc1cccc(NC(=O)c2ccccn2)c1,–,–,–,–,–,–
CC1=NN2C(=N)/C(=C\c3cc(C)n(-c4cccc(C)c4)c3C)C(=O)N=C2S1,–,–,–,–,–,–
CN(CC(=O)Nc1cccc(F)c1)C(=O)CNS(=O)(=O)c1ccc(N(C)C)c([N+](=O)[O-])c1,–,·,·,–,·,·
Cn1cc(SCC(=O)Nc2nc3ccccc3s2)c2ccccc21,–,–,–,–,71,–
CCCCCn1c(=O)c2ccccc2n2c(=S)[nH]nc12,–,–,·,–,·,–
Cc1ccc(N=Cc2c(O)c3ccccc3oc2=O)c(C)c1,–,–,·,–,·,–
O=C(O)c1ccc2noc(-c3ccccc3)c2c1,–,–,–,–,–,–
C=CCN(c1ccccc1OC)S(=O)(=O)c1cccc(C(=O)OCC(=O)c2c[nH]c3ccccc23)c1,–,–,–,–,73,–
Cc1nn(C)cc1C(=O)/C=C/c1ccc([N+](=O)[O-])cc1,–,–,–,–,–,–
O=C(CSc1nc2ccccc2[nH]1)Nc1nc(-c2ccc(Br)cc2)cs1,–,–,–,–,77,–
Cc1sc2ncn3ncnc3c2c1C,–,–,–,–,90,–
Cc1sc2ncnc(NCCc3ccc(S(N)(=O)=O)cc3)c2c1C,–,–,–,–,73,–
Cc1cc(C)c(Cn2cnc(-c3ccc([N+](=O)[O-])cc3)c2)c(C)c1,–,–,–,–,76,–
O=c1[nH]c(NNC(=S)NCc2ccccc2)nc2c1C1(CCCCC1)Cc1ccccc1-2,–,–,–,–,87,–
CC(=O)Nc1ccc(S(=O)(=O)Nc2ccc(Cc3ccncc3)cc2)cc1,–,–,·,–,·,–
c1cncc(Nc2nc(-c3cccs3)cs2)c1,–,30.0,–,–,–,–
CCOC(=O)c1c(NC(=O)COC)sc2c1CCCC2,–,–,–,–,86,–
CC(C)(C)C1=CC=C(C(C)(C)C)C(=O)C1=O,49,–,–,–,–,–
COc1ccc(-n2ncc3c(N4CCN(Cc5ccccc5)CC4)ncnc32)cc1,–,–,–,–,–,–

# Source: PubChem BioAssay
